Experimental data pooled from the literature.
Protocols differ between the studies behind these lines.
PTGS2: Prostaglandin G/H synthase 2 (PTGS2, Homo sapiens, UniProt P35354)
DYRK1B: Dual specificity tyrosine-phosphorylation-regulated kinase 1B (DYRK1B, Homo sapiens, UniProt Q9Y463)

SMILES | target | test | conditions | measurement | value
Cc1cnc(Nc2ccc(OCCN3CCCC3)cc2)nc1Nc1cccc(S(=O)(=O)NC(C)(C)C)c1 | Bromodomain testis-specific protein, BD1 (BRDT, Homo sapiens, UniProt Q58F21) | thermal stability, DSF | 10 µM | ΔTm | 3.38 °C
O=C(O)c1ccc(O)cc1 | PTGS2 | enzyme activity, inhibitor | 0.49 µg/mL | inhibition | 19.4%
Cc1cc2c(cc1N1C(=O)c3cccc4c(Cl)ccc(c34)C1=O)n(C)c(=O)n2C | Transcription intermediary factor 1-beta (TRIM28, Homo sapiens, UniProt Q13263) | thermal stability, DSF | 10 µM | ΔTm | 0.3 °C
O=C(O)c1ccc2c(c1)nc(Nc1ccc(F)c(Cl)c1)c1ncncc12 | DYRK1B | enzyme activity, inhibitor, radiometric | 1 µM | remaining activity | 60%
O=c1cc(-c2ccc(O)cc2)oc2cc(O)cc(O)c12 | PTGS2 | enzyme activity, inhibitor | 0.49 µg/mL | inhibition | 16.4%
NS(=O)(=O)c1ccc(Nc2nc(-c3ccc(F)cc3)c3ccccc3n2)cc1 | CREB-binding protein (CREBBP, Homo sapiens, UniProt Q92793) | binding, competition with immobilised ligand | 1 µM | remaining binding | 54%
C[S+]([O-])c1ccc(-c2nc(-c3ccncc3)c(-c3ccc(F)cc3)[nH]2)cc1 (centres unmarked) | Bromodomain testis-specific protein, BD2 (BRDT, Homo sapiens, UniProt Q58F21) | thermal stability, DSF | 10 µM | ΔTm | 0.59 °C
O=C(O)c1ccc2c(c1)nc(Nc1cccc(F)c1)c1ccncc12 | DYRK1B | enzyme activity, inhibitor, radiometric | 1 µM | remaining activity | 13%
